Reference: ChEMBL document CHEMBL1250546, “Synthesis of non-purine analogs of 6-aryl-9-benzylpurines, and their antimycobacterial activities. Compounds modified in the imidazole ring” (Bioorg Med Chem, 2010)
≈ marks a conversion by molar mass, not a printed value.

Tests used:
[1] = Selectivity index, ratio of EC50 for african green monkey Vero cells to MIC for Mycobacterium tuberculosis H37Rv ATCC 27294; type: functional
Staphylococcus aureus = assay: Antibacterial activity against Staphylococcus aureus; type: functional
Escherichia coli = assay: Antibacterial activity against Escherichia coli; type: functional
[2] = tested on: Mycobacterium tuberculosis; assay: Antibacterial activity against Mycobacterium tuberculosis H37Rv ATCC 27294 after 7 days by microplate alamar blue assay; type: functional; details: H37Rv ATCC 27294, 168 h
In short: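 Microplate alamar blue assay in 7H12 medium against M. tuberculosis H37Rv ATCC 27294 and against rifampicin-, isoniazid-, streptomycin- and kanamycin-resistant Mtb strains. Bacteria were incubated with test samples for 7 days, then fluorescence was read. MIC is the lowest concentration giving at least a 90% fluorescence reduction relative to untreated controls.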

Vero = assay: Cytotoxicity against african green monkey Vero cells; type: cell-based; details: Chlorocebus sabaeus
In short: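 Mammalian-cell toxicity was measured in VERO cells and expressed as EC₅₀.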

[3] = tested on: Mycobacterium tuberculosis; assay: Antibacterial activity against Mycobacterium tuberculosis; type: functional

Compound | Selectivity Index [1] | MIC (Staphylococcus aureus) [µg/mL] | MIC (Escherichia coli) [µg/mL] | MIC [2] [µM] | EC50 (Vero) [µM] | MIC [3] [µg/mL]
COc1ccc(Cn2nnc3c(-c4ccco4)ncnc32)cc1 | >54 | > 32 | > 90 | 2.4 (≈ 0.738 µg/mL) | > 130 | –
COc1ccc(Cn2ncc3c(-c4ccco4)ncnc32)cc1 | >91 | > 32 | > 90 | 3.6 (≈ 1.1 µg/mL) | > 327 | –
COc1ccc(Cn2ccc3c(-c4ccco4)ncnc32)cc1 | >756 | > 32 | > 90 | 0.16 (≈ 0.0489 µg/mL) | > 131 | –
COc1ccc(Cn2ccc3c(-c4cccs4)ncnc32)cc1 | 114 | – | – | 0.35 (≈ 0.112 µg/mL) | 40 | –
COc1ccc(Cn2ccc3c(-c4ccco4)nc(Cl)nc32)cc1 | 1063 | > 32 | > 90 | 0.08 (≈ 0.0272 µg/mL) | 85 | –
COc1ccc(Cn2ccc3c(-c4cccs4)nc(Cl)nc32)cc1 | 691 | – | – | 0.11 (≈ 0.0391 µg/mL) | 76 | –
COc1ccc(Cn2ccc3c(-c4ccco4)nc(OC)nc32)cc1 | 205 | – | – | 0.22 (≈ 0.0738 µg/mL) | 45 | –
COc1ccc(C(=O)c2cn(C)c3c(-c4ccco4)ncnc23)cc1 | – | > 32 | > 90 | 192 (≈ 64 µg/mL) | – | –
COc1ccc(C(=O)c2c[nH]c3c(-c4ccco4)ncnc23)cc1 | – | > 32 | > 90 | > 300 | – | –
COc1ccc(Cc2cn(C)c3c(-c4ccco4)ncnc23)cc1 | – | > 32 | > 90 | 97 (≈ 31 µg/mL) | – | –
COc1ccc(Cn2cnc3c(-c4cccs4)nc(Cl)nc32)cc1 | – | – | – | – | – | 0.78 (≈ 2.19 µM)
COc1ccc(Cn2cnc3c(-c4ccco4)ncnc32)cc1 | >98 | – | – | 2.1 (≈ 0.643 µg/mL) | > 206 | 1.65 (≈ 5.39 µM)
COc1ccc(Cn2cnc3c(-c4ccco4)nc(Cl)nc32)cc1 | >325 | – | – | 0.36 (≈ 0.123 µg/mL) | > 117 | 0.39 (≈ 1.14 µM)
CO[C@H]1/C=C/O[C@@]2(C)Oc3c(C)c(O)c4c(O)c(c(/C=N/N5CCN(C)CC5)c(O)c4c3C2=O)NC(=O)/C(C)=C\C=C\[C@H](C)[C@H](O)[C@@H](C)[C@@H](O)[C@@H](C)[C@H](OC(C)=O)[C@@H]1C [RIFAMPIN] | – | – | – | – | – | 0.25 (≈ 0.304 µM)
